Active and inactive are the calls of the source. The rule behind the calls is not given here.

For experiment [1], the target named is Wee1-like protein kinase (Homo sapiens) (UniProt P30291). Description: Inhibition of WEE1 (unknown origin) at 1 uM by Ambit Kinomescan binding assay relative to control.
Experiment [2] deals with Phosphatidylinositol 4,5-bisphosphate 3-kinase catalytic subunit alpha isoform (Homo sapiens) (UniProt P42336). Description: Inhibition of PIK3CA ATP labeling site in human A-375 cells at 0.05 uM by KiNativ Profiling analysis relative to control. It counts as cell-based.
In experiment [3] the target is Atypical kinase COQ8B, mitochondrial (Homo sapiens) (UniProt Q96D53). As to the kind of experiment: Inhibition of ADCK4 (unknown origin) at 1 uM by Ambit Kinomescan binding assay relative to control.
Experiment [4] concerns the target Serine/threonine-protein kinase Chk2 (Homo sapiens) (UniProt O96017). As to the kind of experiment: Inhibition of CHEK2 (unknown origin) at 1 uM by Ambit Kinomescan binding assay relative to control.
Experiment [5] addresses T1, Phosphatidylinositol 5-phosphate 4-kinase type-2 gamma (Homo sapiens) (UniProt Q8TBX8).
T1 sequence (whole entry): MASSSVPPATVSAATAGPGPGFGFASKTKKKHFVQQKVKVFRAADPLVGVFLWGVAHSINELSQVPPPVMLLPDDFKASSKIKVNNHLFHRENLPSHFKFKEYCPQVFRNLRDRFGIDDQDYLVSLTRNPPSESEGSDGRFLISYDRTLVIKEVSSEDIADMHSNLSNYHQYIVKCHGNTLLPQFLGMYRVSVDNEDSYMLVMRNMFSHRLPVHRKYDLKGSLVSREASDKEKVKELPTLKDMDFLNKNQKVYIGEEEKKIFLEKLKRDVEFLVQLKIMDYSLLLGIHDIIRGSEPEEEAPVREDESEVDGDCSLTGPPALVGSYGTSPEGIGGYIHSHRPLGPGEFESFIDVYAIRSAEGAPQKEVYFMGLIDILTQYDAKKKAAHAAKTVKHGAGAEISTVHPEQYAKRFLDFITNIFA
As to the kind of experiment: Inhibition of PIP4K2C ATP labeling site harbouring VKELPTLK in human A-375 cells at 0.05 uM by KiNativ Profiling analysis relative to control. Format: cell-based.

Experiment [6] concerns Receptor-type tyrosine-protein kinase FLT3 (Homo sapiens), P36888 [D835H]. Description: Inhibition of FLT3 D835H mutant (unknown origin) at 1 uM by Ambit Kinomescan binding assay relative to control; values are per cent of control.
Experiment [7] has as its target Serine/threonine-protein kinase Nek2 (Homo sapiens) (UniProt P51955). As to the kind of experiment: Inhibition of NEK2 (unknown origin) at 1 uM by Ambit Kinomescan binding assay relative to control; values are per cent of control.
The target in experiment [8] is Serine/threonine-protein kinase 32C (Homo sapiens) (UniProt Q86UX6). As to the kind of experiment: Inhibition of YANK3 Lys2 labeling site in human A-375 cells at 0.5 uM by KiNativ Profiling analysis relative to control. It counts as cell-based.
Experiment [9] addresses Ribosomal protein S6 kinase alpha-1 (Homo sapiens) (UniProt Q15418). Description: Inhibition of RSK1 domain1 Lys2 labeling site harbouring DLKPENILLDEEGHIKLTDFGLSK in human A-375 cells at 5 uM by KiNativ Profiling analysis relative to control. It counts as cell-based. An outline of the steps:
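Live A375 melanoma cells treated with compound at 5 or 0.5 μM, then lysed. Lysate kinases were labeled with a lysine-reactive ATP or ADP-biotin probe. Inhibition was read as protection of labeling sites from the probe.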

Experiment [10] addresses Serine/threonine-protein kinase MARK2 (Homo sapiens) (UniProt Q7KZI7). As to the kind of experiment: Inhibition of MARK2 K1 labeling site harbouring HILTGKEVAVKIIDKTQLNSSSLQK in human Huh-7 cells at 10 uM by KiNativ Profiling analysis relative to control. Format: cell-based.
Experiment [11] has as its target cGMP-dependent protein kinase 1 (Homo sapiens) (UniProt Q13976). Description: Inhibition of PRKG1 (unknown origin) at 10 uM by Ambit Kinomescan binding assay.
For experiment [12], the target named is TRAF2 and NCK-interacting protein kinase (Homo sapiens) (UniProt Q9UKE5). Description: Inhibition of TNIK K1 labeling site in human Huh-7 cells at 1 uM by KiNativ Profiling analysis relative to control. It counts as cell-based.
For experiment [13], the target named is Cyclin-dependent kinase 17 (Homo sapiens) (UniProt Q00537). As to the kind of experiment: Inhibition of PCTAIRE2 K2 labeling site in human Huh-7 cells at 10 uM by KiNativ Profiling analysis relative to control. It counts as cell-based.
The target of experiment [14] is Activin receptor type-1-like (Homo sapiens) (UniProt P37023). As to the kind of experiment: Inhibition of ACVRL1 (unknown origin) at 10 uM by Ambit Kinomescan binding assay.
The target in experiment [15] is T1, Phosphatidylinositol 5-phosphate 4-kinase type-2 gamma (Homo sapiens). Description: Inhibition of PIP5K2C C2 labeling site in human Huh-7 cells at 10 uM by KiNativ Profiling analysis relative to control. Format: cell-based.
Experiment [16] addresses MAP/microtubule affinity-regulating kinase 3 (Homo sapiens) (UniProt P27448). As to the kind of experiment: Inhibition of MARK3 K1 labeling site in human Huh-7 cells at 10 uM by KiNativ Profiling analysis relative to control. Format: cell-based.
The target in experiment [17] is AMPK alpha1/alpha2 (Homo sapiens) (UniProt P54646+Q13131). Description: Inhibition of AMPK alpha1/2 K2 labeling site in human Huh-7 cells at 1 uM by KiNativ Profiling analysis relative to control. It counts as cell-based.
Experiment [18] has as its target Serine/threonine-protein kinase 3/4 (Homo sapiens) (UniProt Q13043+Q13188). As to the kind of experiment: Inhibition of MST1/2 K2 labeling site in human Huh-7 cells at 10 uM by KiNativ Profiling analysis relative to control. Format: cell-based.
The target in experiment [19] is Serine/threonine-protein kinase PAK 4 (Homo sapiens) (UniProt O96013). Description: Inhibition of PAK4 (unknown origin) at 10 uM by Ambit Kinomescan binding assay.
In experiment [20] the target is Cyclin-dependent kinase 5 (Homo sapiens) (UniProt Q00535). As to the kind of experiment: Inhibition of CDK5 K2 labeling site harbouring DLKPQNLLINR in human Huh-7 cells at 1 uM by KiNativ Profiling analysis relative to control. Format: cell-based.
Experiment [21] addresses Cyclin-dependent kinase 2 (Homo sapiens) (UniProt P24941). Description: Inhibition of CDK2 Lys2 labeling site harbouring DLKPQNLLINTEGAIK in human Huh-7 cells at 1 uM by KiNativ Profiling analysis relative to control. Format: cell-based.
The nature of experiment [22]: Inhibition of KHS1 Lys2 labeling site harbouring DIKGANILLTDHGDVKLADFGVAAK in human Huh-7 cells at 1 uM by KiNativ Profiling analysis relative to control. Particulars: condition cancer.
Experiment [23] addresses Rho-associated protein kinase 2 (Homo sapiens) (UniProt O75116). As to the kind of experiment: Inhibition of ROCK2 Lys2 labeling site in human Huh-7 cell lysate at 1 uM by KiNativ Profiling analysis relative to control. Format: subcellular.
Experiment [24] addresses Serine/threonine-protein kinase WNK3 (Homo sapiens) (UniProt Q9BYP7). As to the kind of experiment: Inhibition of Wnk3 ACT labeling site in human Huh-7 cell lysate at 1 uM by KiNativ Profiling analysis relative to control. Format: subcellular.
Experiment [25] addresses Serine/threonine-protein kinase 25 (Homo sapiens) (UniProt O00506). As to the kind of experiment: Inhibition of YSK1 Lys2 labeling site in human Huh-7 cells at 1 uM by KiNativ Profiling analysis relative to control. It counts as cell-based.

Serine/threonine-protein kinase 25 (Homo sapiens), sequence (O00506 whole entry, looked up): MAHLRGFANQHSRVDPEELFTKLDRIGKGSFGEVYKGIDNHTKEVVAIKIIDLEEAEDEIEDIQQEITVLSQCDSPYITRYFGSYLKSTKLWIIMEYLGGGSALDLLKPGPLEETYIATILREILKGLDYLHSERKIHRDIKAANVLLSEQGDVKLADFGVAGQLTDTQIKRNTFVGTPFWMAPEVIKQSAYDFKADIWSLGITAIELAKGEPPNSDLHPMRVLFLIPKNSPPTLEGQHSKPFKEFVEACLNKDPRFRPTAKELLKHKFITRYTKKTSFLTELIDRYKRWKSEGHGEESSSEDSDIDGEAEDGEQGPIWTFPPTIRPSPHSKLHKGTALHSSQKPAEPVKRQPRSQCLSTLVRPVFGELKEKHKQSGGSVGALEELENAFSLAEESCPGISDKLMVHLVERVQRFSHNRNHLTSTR
Activin receptor type-1-like (Homo sapiens), sequence (P37023 whole entry): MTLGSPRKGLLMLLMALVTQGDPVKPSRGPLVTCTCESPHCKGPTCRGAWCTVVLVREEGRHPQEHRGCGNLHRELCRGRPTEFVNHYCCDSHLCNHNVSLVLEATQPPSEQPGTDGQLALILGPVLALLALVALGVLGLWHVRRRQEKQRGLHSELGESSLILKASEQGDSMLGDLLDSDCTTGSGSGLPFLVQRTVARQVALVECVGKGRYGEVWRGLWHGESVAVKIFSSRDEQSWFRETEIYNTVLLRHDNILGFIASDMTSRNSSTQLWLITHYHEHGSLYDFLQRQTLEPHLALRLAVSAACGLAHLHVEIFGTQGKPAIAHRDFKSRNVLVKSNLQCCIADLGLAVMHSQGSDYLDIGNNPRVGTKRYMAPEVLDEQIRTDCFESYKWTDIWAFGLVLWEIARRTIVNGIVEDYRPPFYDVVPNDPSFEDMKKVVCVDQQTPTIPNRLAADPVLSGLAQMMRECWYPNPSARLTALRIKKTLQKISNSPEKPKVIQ
Phosphatidylinositol 4,5-bisphosphate 3-kinase catalytic subunit alpha isoform (Homo sapiens), sequence (P42336 whole entry, canonical isoform): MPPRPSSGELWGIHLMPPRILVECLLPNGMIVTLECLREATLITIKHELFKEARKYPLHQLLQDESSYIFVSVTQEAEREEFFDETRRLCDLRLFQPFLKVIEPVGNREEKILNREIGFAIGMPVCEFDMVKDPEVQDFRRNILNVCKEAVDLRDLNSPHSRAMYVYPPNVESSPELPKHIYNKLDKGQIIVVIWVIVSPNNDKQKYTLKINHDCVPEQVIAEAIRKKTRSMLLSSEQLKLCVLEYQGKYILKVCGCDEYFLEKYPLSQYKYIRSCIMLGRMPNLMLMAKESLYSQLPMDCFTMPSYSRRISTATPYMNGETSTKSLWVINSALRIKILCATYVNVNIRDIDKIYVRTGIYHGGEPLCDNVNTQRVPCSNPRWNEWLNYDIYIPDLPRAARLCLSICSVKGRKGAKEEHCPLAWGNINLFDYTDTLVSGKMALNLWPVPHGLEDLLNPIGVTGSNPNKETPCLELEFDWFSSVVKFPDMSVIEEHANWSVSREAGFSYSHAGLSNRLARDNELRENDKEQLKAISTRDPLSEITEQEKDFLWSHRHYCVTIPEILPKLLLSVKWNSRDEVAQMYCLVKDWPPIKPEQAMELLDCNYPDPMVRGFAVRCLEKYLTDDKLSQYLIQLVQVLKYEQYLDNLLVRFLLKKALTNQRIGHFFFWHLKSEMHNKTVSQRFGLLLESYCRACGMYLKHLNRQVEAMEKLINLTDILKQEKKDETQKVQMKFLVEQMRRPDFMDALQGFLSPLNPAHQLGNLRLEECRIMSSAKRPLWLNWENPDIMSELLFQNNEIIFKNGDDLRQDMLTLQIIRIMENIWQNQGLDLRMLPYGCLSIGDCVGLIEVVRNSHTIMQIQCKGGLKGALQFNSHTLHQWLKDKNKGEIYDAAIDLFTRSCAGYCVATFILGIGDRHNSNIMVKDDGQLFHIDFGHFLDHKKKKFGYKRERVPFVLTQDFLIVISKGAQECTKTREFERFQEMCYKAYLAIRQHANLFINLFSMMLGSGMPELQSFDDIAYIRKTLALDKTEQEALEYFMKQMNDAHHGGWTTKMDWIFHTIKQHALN
Rho-associated protein kinase 2 (Homo sapiens), sequence (O75116 whole entry, looked up): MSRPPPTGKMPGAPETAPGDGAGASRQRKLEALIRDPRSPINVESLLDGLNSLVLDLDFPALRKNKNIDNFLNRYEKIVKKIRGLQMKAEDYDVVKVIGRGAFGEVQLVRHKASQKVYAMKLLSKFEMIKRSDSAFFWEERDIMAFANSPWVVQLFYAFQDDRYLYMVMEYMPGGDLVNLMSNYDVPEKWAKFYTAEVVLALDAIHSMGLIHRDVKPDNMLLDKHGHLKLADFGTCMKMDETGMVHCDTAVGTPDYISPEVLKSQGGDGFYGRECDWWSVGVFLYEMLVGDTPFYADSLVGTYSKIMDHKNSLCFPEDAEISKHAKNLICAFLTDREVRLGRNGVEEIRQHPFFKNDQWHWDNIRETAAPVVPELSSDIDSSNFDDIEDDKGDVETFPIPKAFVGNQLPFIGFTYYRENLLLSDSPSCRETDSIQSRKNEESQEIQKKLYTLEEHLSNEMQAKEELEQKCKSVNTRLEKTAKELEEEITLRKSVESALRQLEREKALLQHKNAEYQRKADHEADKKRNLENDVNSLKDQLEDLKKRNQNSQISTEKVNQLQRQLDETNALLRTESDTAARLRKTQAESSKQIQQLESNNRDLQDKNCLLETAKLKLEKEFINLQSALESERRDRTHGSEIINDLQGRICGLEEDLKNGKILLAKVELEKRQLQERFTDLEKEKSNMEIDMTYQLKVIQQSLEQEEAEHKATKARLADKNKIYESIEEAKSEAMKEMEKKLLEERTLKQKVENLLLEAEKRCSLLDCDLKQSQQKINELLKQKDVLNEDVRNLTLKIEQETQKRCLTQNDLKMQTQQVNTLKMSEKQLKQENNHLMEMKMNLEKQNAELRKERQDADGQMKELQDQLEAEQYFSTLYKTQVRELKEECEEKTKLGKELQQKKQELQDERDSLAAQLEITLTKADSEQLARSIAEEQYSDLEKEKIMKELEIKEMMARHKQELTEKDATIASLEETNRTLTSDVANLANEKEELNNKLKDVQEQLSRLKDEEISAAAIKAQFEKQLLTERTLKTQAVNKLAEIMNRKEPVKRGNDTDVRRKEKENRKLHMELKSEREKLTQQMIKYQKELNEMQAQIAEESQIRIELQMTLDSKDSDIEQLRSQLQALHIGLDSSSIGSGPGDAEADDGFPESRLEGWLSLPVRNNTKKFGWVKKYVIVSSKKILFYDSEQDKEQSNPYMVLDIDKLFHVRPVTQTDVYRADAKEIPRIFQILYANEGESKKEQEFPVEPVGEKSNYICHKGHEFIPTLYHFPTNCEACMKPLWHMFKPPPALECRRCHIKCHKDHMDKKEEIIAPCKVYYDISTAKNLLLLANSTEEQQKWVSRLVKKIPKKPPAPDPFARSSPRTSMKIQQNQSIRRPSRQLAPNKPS
Cyclin-dependent kinase 17 (Homo sapiens), sequence (Q00537 whole entry, looked up): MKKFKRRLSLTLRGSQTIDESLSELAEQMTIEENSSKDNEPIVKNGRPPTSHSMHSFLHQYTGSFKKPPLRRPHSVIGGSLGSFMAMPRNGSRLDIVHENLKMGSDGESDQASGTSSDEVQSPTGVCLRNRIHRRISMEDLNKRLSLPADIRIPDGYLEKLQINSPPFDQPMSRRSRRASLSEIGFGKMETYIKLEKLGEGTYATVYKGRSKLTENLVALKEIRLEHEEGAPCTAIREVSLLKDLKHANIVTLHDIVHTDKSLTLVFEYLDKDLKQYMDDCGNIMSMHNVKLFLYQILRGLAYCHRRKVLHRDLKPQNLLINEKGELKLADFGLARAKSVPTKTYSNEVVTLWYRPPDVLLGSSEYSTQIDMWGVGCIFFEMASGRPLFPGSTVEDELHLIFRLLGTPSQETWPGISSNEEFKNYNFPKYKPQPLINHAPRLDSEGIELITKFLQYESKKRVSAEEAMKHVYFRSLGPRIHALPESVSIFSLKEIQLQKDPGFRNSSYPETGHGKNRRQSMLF
Ribosomal protein S6 kinase alpha-1 (Homo sapiens), sequence (Q15418 whole entry, the tested form may be a part): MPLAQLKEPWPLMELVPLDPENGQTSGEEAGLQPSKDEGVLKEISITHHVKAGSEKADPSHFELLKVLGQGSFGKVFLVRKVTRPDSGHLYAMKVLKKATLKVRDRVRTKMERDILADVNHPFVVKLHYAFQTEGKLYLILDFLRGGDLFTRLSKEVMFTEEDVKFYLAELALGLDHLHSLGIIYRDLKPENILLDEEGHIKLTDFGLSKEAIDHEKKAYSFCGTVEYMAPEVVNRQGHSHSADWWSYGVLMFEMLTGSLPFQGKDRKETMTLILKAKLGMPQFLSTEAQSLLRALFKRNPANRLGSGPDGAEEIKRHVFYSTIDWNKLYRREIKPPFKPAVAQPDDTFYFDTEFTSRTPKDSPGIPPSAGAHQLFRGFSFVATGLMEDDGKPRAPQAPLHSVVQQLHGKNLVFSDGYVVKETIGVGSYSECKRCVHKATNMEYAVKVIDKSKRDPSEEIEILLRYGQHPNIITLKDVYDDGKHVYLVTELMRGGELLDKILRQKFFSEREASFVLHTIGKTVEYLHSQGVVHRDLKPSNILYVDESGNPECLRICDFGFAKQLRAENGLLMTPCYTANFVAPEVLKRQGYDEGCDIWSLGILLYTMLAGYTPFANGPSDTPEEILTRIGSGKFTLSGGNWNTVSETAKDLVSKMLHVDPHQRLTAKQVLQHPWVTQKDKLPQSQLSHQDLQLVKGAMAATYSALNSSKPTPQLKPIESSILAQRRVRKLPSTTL
Cyclin-dependent kinase 5 (Homo sapiens), sequence (Q00535 whole entry, looked up): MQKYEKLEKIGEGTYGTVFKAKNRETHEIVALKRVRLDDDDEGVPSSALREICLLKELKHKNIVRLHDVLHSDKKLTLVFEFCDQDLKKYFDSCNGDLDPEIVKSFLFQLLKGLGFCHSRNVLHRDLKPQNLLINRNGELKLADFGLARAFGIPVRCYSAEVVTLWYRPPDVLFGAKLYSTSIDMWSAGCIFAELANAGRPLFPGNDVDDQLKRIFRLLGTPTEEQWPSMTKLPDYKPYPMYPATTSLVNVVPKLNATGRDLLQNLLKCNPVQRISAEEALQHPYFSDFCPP

What is called inhibition is the relative decrease from the control value, in per cent. A word on the residual activity: it is the activity still measured, relative to the control. The low end stands for little activity left, the high end for much activity left. For `CCN1CCN(Cc2ccc(NC(=O)c3ccc(C)c(/C=C/c4cnc5[nH]ccc5c4OC)c3)cc2C(F)(F)F)CC1`, the inhibition in experiment [1] is 100%; in experiment [2], 39%; in [3], 81%; in [4] it was 82%; in experiment [5], -8.6%; in experiment [8], 11.5%. The inhibition in experiment [9] was -4.9%. For the same molecule, the residual activity in experiment [6] was 2.6%; in [7] it was 100%.

In the case of `CCN1CCN(Cc2ccc(NC(=O)c3ccc(C)c(Oc4ccnc5[nH]ccc45)c3)cc2C(F)(F)F)CC1`, the inhibition entry in experiment [10], in experiment [11], in experiment [14] and in experiment [19] was “inactive” each time. The inhibition was 35.6% in experiment [12]; 41.7% in experiment [13]; 2.3% in experiment [15]; -7.2% in [16]; 12.5% in [17]; -9.8% in experiment [18]. The inhibition in [20] is -7.6%.

Turning to `CNc1cc(Oc2cc(C(=O)Nc3cc(N4CCN(C)CC4)cc(C(F)(F)F)c3)ccc2C)ncn1`, the inhibition in experiment [21] was -0.4%; in experiment [23] it was 2.7%; in experiment [24], -6.9%; in experiment [25] it was 25.2%. Moreover, the inhibition at 1 µM in experiment [22] stood at 19.8%.

These data come from ChEMBL document CHEMBL5696442, “Discovery of type II inhibitors of TGFβ-activated kinase 1 (TAK1) and mitogen-activated protein kinase kinase kinase kinase 2 (MAP4K2)” (J Med Chem, 2015).
